Screens: PubChem BioAssay, several laboratories
Hits are enriched below; roughly 2.2% of the tested compounds scored in any of these assays.
HSP90 inh – HSP90 inhibitors, primary screen, cell lysate, luminescence; 290,000 compounds, 0.91% hits; inhibition, % at 5.6 µM; Rabbit reticulocyte lysate, luciferase refolding luminescence, 3 h; Heat shock protein HSP 90 (rabbit reticulocyte lysate; luciferase refolding);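 active = inhibition above the screen-wide mean plus 3 SD, computed separately per campaign, cut at about 16% in these data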;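 note: 0% = DMSO wells and 100% = 60 µM geldanamycin wells; inhibitors lower the luminescence because luciferase stays unfolded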
PPC-1+TRAIL kill – compounds killing PPC-1 cancer cells with TRAIL present, primary screen, TRAIL potentiator project, ATPLite luminescence, uHTS; PPC-1 cells + TRAIL, ATPLite viability luminescence; cell killing (% activity), % at 4 µM or 5 µM; 220,000 compounds, 0.41% hits; AID 1443, 2008;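 active = cell killing above 50% in the first pass at 4 µM, then a duplicate retest at 5 µM averaging 50% or more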;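 note: plate controls were cells with TRAIL plus DMSO for no effect and medium-only wells lacking cells for full effect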
FLuc stim CS – FLuc activators, initial screening, artefact control for FLuc-dependent activation tests, biochemical, ATPlite luminescence; Luciferin 4-monooxygenase (Photinus pyralis), P08659; ATPlite luciferase biochemical, 10 min; 0 = ATP-free wells, 1 = DMSO control; 200,000 tested, under 10 active; activation factor at 10 µM;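 active = luciferase activation factor, scaled between plate controls, of at least 2 with compound at 10 µM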
Target sequence (P08659 whole entry, looked up): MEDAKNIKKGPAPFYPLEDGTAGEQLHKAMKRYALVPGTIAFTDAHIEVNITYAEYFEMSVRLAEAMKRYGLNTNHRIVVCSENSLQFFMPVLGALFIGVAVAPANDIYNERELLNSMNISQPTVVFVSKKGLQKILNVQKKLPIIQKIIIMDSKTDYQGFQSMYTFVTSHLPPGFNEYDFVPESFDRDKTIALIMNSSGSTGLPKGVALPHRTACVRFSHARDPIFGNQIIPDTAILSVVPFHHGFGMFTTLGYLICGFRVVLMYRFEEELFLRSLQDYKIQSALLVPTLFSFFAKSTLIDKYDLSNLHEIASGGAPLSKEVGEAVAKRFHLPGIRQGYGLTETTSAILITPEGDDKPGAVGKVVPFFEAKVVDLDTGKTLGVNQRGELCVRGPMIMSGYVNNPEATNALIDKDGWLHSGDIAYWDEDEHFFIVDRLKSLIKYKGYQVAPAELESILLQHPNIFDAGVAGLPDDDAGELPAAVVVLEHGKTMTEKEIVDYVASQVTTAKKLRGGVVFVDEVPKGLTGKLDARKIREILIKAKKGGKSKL
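Assay system: Luciferase/luciferin reagent mix; Medium: PBS as buffer for the ATP substrate; Dosing: test compounds dosed from 2 mM stocks in 100% DMSO; Times: 10 min, room temperature; Signal: luminescence from luciferase reaction; Read-out: luciferase activation; Controls: No-ATP low control, compound-free enzyme-plus-ATP high control.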
STAT3 blocker – IL-6 driven STAT3 reporter inhibitors, primary screen, U3A cells, luciferase, luminescence, MLSCN library | IL-6 STAT3-luciferase reporter; host cell line lacks STAT1 | inhibition, % at 5.5 µM | 190,000 compounds, 0.89% hits;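 active = inhibition above the mean inhibition across all screened compounds plus 3 SD, cut at about 44% in these data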;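 note: 0% = DMSO only wells and 100% = 100 µM nifuroxazide control wells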
TRAIL sens C8 – viability loss with TRAIL in NB7+C8 cells, primary screen, TRAIL sensitizer project, cell-based, ATPlite luminescence. inhibition (viability loss, TRAIL sensitization), % at 10 µM. 360,000 compounds, 1% hits. AID 624354, 2012;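 active = compounds causing at least 50% loss of cell viability in the single-dose screen, relative to plate controls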
FLuc inhib CS – firefly luciferase enzyme inhibitors, primary screen, artefact control for luciferase-based inhibitor screens, biochemical, luminescence, ATPLite. 10 min. AID 1006, 2008. 200,000 compounds, 1.5% hits. Luciferin 4-monooxygenase (Photinus pyralis), P08659. inhibition, % at 10 µM;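 active = inhibition above about 50% when tested at 10 µM, limit read from the data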
HSP90 confirm – HSP90 inhibitors, confirmation, cell lysate, luminescence; shares compounds with HSP90 inh; rabbit reticulocyte lysate, luciferase refolding luminescence, 3 h; inhibition, % at 5.9 µM; 2,300 compounds, 64% hits; AID 1846, 2009; in the data active = inhibition above about 18%;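 note: 0% = vehicle wells and 100% = reference inhibitor wells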
luciferase ctr – firefly luciferase inhibitors, HSP90 counter-screen, confirmation, artefact control for HSP90 inhibitor project, biochemical, luminescence, triplicate | shares compounds with HSP90 inh | purified native firefly luciferase | inhibition, % at 5.9 µM | 2,300 compounds, 48% hits;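 active = inhibition above the mean inhibition of all tested sample wells plus 3 SD, cut at about 10% in these data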;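 note: 0% = DMSO with luciferase and 100% = wells lacking luciferase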
* marks the source's active call; other numbers are inactive results.

For N#Cc1c(/N=C/c2cccnc2)sc2c1CCCC2 the results were HSP90 inh -1, PPC-1+TRAIL kill 18 and TRAIL sens C8 4.
For Cc1cc2c(NCCc3ccccc3)ncnc2s1 the results were HSP90 inh 3 and TRAIL sens C8 28.
`COc1cc(/C=N/NS(=O)(=O)c2ccc(C)cc2)ccc1OCc1cccc(C(=O)O)c1` gave HSP90 inh 46*, PPC-1+TRAIL kill 7, FLuc stim CS 1, STAT3 blocker 47*, TRAIL sens C8 16, FLuc inhib CS -3, HSP90 confirm 1 and luciferase ctr -10.
CC1(C(=O)NS(=O)(=O)Cc2cccc(Cl)c2)CCN1C(=O)CC1CCCC1 (stereo unspecified) was read as TRAIL sens C8 -11.
`COc1ccc(-c2noc(C3CCCN(C(=O)Nc4ccccc4F)C3)n2)cc1` (stereo unspecified) gave HSP90 inh 27*, PPC-1+TRAIL kill 12, FLuc stim CS 1, STAT3 blocker 15, TRAIL sens C8 -6, FLuc inhib CS -1, HSP90 confirm -3 and luciferase ctr -11.
`Cc1ccc(-c2n[nH]c(=S)nc2-c2ccc(C)cc2)cc1` gave HSP90 inh 2 and TRAIL sens C8 -3.
For Nc1c(C(=O)N2CCOCC2)sc2nc3c(cc12)CCC3 the results were HSP90 inh 8, FLuc stim CS 0.7, STAT3 blocker 14, TRAIL sens C8 -3 and FLuc inhib CS 31.
`CC(C)OP(=O)(c1ccc(N(C)C)cc1)C(O)c1ccc(N(C)C)cc1` (stereo unspecified) gave HSP90 inh 30*, TRAIL sens C8 -18, HSP90 confirm -5 and luciferase ctr -7.
For O=C1c2cccc3cccc(c23)C(=O)N1c1nccs1 the results were HSP90 inh -4, PPC-1+TRAIL kill 13, FLuc stim CS 1.1, STAT3 blocker 22, TRAIL sens C8 2 and FLuc inhib CS -5.
C=CC[C@H](CC(=O)N(CCO)Cc1ccccc1)C(=O)N[C@H](C)COC(=O)[C@@H](CC=C)CC(=O)OC(C)(C)C was read as TRAIL sens C8 4.
For CC(=O)Nc1ccc(NC(=O)C(C)NC(C)c2cccc3ccccc23)cc1 (stereo unspecified) the results were HSP90 inh -3 and TRAIL sens C8 -7.
For Cc1ccc(C(=O)Nc2cccc(NC(=O)c3cccnc3)c2)cc1 the results were HSP90 inh 38*, TRAIL sens C8 -28, HSP90 confirm 0 and luciferase ctr -7.
`O=C(CN1C(=O)COc2ccc(S(=O)(=O)N3CCOCC3)cc21)NCc1ccccn1` gave HSP90 inh 9, PPC-1+TRAIL kill 15 and TRAIL sens C8 2.
For CCN1CCN(Cc2ccc(NC(=O)c3ccc(C)c(NC(=O)c4ccno4)c3)cc2C(F)(F)F)CC1 the results were PPC-1+TRAIL kill 15 and TRAIL sens C8 23.
For CCOC(=O)C1=CCN(S(=O)(=O)c2ccccc2F)C1c1ccc(Cl)cc1 (stereo unspecified) the results were TRAIL sens C8 6.
CCOc1ccc(NC(=O)NC2CCCc3ccccc32)cc1 (stereo unspecified) was read as HSP90 inh 7 and TRAIL sens C8 11.
`Cc1ccc2c(c1)C(c1ccccc1)N(C(=O)c1c(F)cccc1Cl)CC(=O)N2` (stereo unspecified) gave HSP90 inh 17*, TRAIL sens C8 6, HSP90 confirm 4 and luciferase ctr -4.
`Cc1cccc(NC(=O)c2cc3ccccc3oc2=O)c1` gave HSP90 inh 20*, TRAIL sens C8 28, HSP90 confirm 33* and luciferase ctr 13*.
Screening Cc1ccccc1C(=O)N1CCC(C(=O)NC2CCCCCC2)CC1 returned HSP90 inh 20*, TRAIL sens C8 17, HSP90 confirm -2 and luciferase ctr -9.
`CCc1cc2c(=O)[nH]c(N3CCCC3)nc2s1` gave HSP90 inh -2, PPC-1+TRAIL kill 12, FLuc stim CS 1, STAT3 blocker -13, TRAIL sens C8 -10 and FLuc inhib CS 3.
Screening O=C(Oc1ccc2ccccc2c1)C1CCC1 returned HSP90 inh 37*, TRAIL sens C8 -4, HSP90 confirm -3 and luciferase ctr -16.
Screening C#CCNC(=O)c1cccn1-c1ncc(C(F)(F)F)cc1Cl returned HSP90 inh 4, PPC-1+TRAIL kill -1, FLuc stim CS 1, STAT3 blocker 8, TRAIL sens C8 -4 and FLuc inhib CS -1.
Cc1cc(C(=O)Nc2ccc(Cl)cc2)n(-c2ccccc2)n1 was read as HSP90 inh -2 and TRAIL sens C8 -3.
For O=C(Nc1nc2ccccc2[nH]1)c1cc(F)cc(F)c1 the results were HSP90 inh 7 and TRAIL sens C8 41.
For O=[N+]([O-])c1ccccc1COc1ccc(Cl)c2cccnc12 the results were HSP90 inh 21*, TRAIL sens C8 16, HSP90 confirm 48* and luciferase ctr 32*.
`CC(C)(C)c1ccc(-c2nc3cc(N)ccc3o2)cc1` gave HSP90 inh 31*, TRAIL sens C8 72*, HSP90 confirm 42* and luciferase ctr 45*.
